{"source": "ChEMBL document CHEMBL1149895", "about": "“Steroids and flavonoids from Physalis alkekengi var. franchetii and their inhibitory effects on nitric oxide production” (J Nat Prod, 2008)"}
{"system": "RAW264.7", "experiment": "Inhibition of LPS-induced nitric oxide production in mouse RAW264.7 cells assessed as nitrite formation", "format": "functional, cell-based", "outline": "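RAW 264.7 cells in RPMI 1640 with 10% heat-inactivated FBS, penicillin and streptomycin, seeded at 1 × 10^5 cells/well and allowed to adhere 2 h at 37 °C in 5% CO2. LPS 1 µg/mL with or without compound (DMSO 0.2% v/v final) for 24 h. Supernatant nitrite read by Griess reagent against a 0–100 µM sodium nitrite line. Inhibition taken relative to LPS-only and untreated wells. Triplicate, mean ± SD of three independent experiments.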", "units": {"IC50": "µM"}}
{"smiles": "C[C@]12CCC(=O)C=C1CC[C@@H]1[C@@H]2[C@@H](O)C[C@@]2(C)[C@H]1CC[C@]2(O)C(=O)CO", "note": "[HYDROCORTISONE]", "IC50": 64.3}
{"smiles": "C[C@]12C(=O)C[C@H](O)C=C1C=C[C@@H]1[C@@H]2CC[C@]2(O)C(=O)O[C@@]3(C)[C@H]4C[C@]5(C)[C@@H](CO[C@@]16O[C@@]32[C@H]5C6=O)C(=O)O4", "note": "[ISOPHYSALIN G]", "IC50": 64}
{"smiles": "O=c1cc(-c2ccc(O)c(O)c2)oc2cc(O)cc(O)c12", "note": "[LUTEOLIN]", "IC50": 7.39}
{"smiles": "COc1cc(O)c2c(=O)c(O)c(-c3ccc(OC)c(O)c3)oc2c1", "note": "[OMBUINE]", "IC50": 2.23}
{"smiles": "C=C1C(=O)O[C@@H]2C[C@@]1(C)[C@@H]1C(=O)[C@]3(O)O[C@]14[C@@]2(C)OC(=O)[C@@]4(O)CC[C@H]1[C@H]3[C@H](O)C=C2CC=CC(=O)[C@@]21C", "note": "[PHYSALIN A]", "IC50": 2.57}
{"smiles": "C[C@]12C(=O)C=CCC1=CC[C@@H]1[C@@H]2CC[C@]2(O)C(=O)O[C@@]3(C)[C@H]4C[C@]5(C)[C@@H](CO[C@@]16O[C@@]32[C@H]5C6=O)C(=O)O4", "note": "[PHYSALIN B]", "IC50": 0.84}
{"smiles": "C[C@@]12C[C@H]3OC(=O)[C@@H]1CO[C@]14O[C@]5([C@H]2C1=O)[C@@](O)(CC[C@H]1[C@H]4C[C@H]2O[C@]24CC=CC(=O)[C@]14C)C(=O)O[C@@]35C", "note": "[PHYSALIN F]", "IC50": 0.33}
{"smiles": "CO[C@H]1C=C2C=C[C@@H]3[C@H](CC[C@]4(O)C(=O)O[C@@]5(C)[C@H]6C[C@](C)([C@H](C)C(=O)O6)[C@H]6[C@@]3(O)C(=O)O[C@@]654)[C@@]2(C)C(=O)C1", "note": "[PHYSALIN I]", "IC50": 84}
{"smiles": "C[C@@H]1C(=O)O[C@@H]2C[C@@]1(C)[C@@H]1C(=O)[C@]3(O)O[C@]14[C@@]2(C)OC(=O)[C@@]4(O)CC[C@H]1[C@H]3[C@H](O)C=C2CC=CC(=O)[C@@]21C", "note": "[PHYSALIN O]", "IC50": 17.1}
{"smiles": "C[C@]12C(=O)C[C@@H](O)CC1=CC[C@@H]1[C@@H]2CC[C@]2(O)C(=O)O[C@@]3(C)[C@H]4C[C@]5(C)[C@@H](CO[C@@]16O[C@@]32[C@H]5C6=O)C(=O)O4", "note": "[PHYSALIN Y]", "IC50": 79.2}
{"smiles": "C[C@]12C(=O)C[C@@H](O)C=C1C=C[C@@H]1[C@@H]2CC[C@]2(O)C(=O)O[C@@]3(C)[C@H]4C[C@]5(C)[C@@H](CO[C@@]16O[C@@]32[C@H]5C6=O)C(=O)O4", "note": "[PHYSALIN Z]", "IC50": 75.7}
